Assay outcomes as filed in PubChem BioAssay.
aSyn 5UTR inh – 5' untranslated region of α-synuclein, MLPCN primary screen | alpha-synuclein 5'UTR reporter, inhibitor activity | inhibition, % (tested at 7.5 µM) | 300,000 compounds, 0.82% hits | AID 1813; in the data active means inhibition above about 60%;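 further: H4 neuroglioblastoma cells stably carrying SNCA 5'UTR luciferase fusion; 0% = DMSO wells and 100% = positive control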
SKKanGAS inh – inhibitors of SKKanGAS S. pyogenes growth in kanamycin (SK-promoter or general growth effect). inhibition, % at 7.5 µM. 300,000 compounds, 1.3% hits. BacTiter-Glo, 6 h;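 active means mean replicate score, as percent of positive control median, at least 50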;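 further: strain carries kanamycin resistance gene driven by streptokinase promoter and grows in 40 µg/ml kanamycin; loss of luminescence reflects streptokinase promoter inhibition or plain growth inhibition; 0% = median of DMSO wells and 100% = positive control at its reference dose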
CSC inhib – cancer stem cell inhibition | cancer stem cell-like cells viability, luminescence | inhibition, % at 7.5 µM | 300,000 compounds, 1.1% hits; in the data active means inhibition above about 75%; tested in HMLE shEcad cells
Mdm2-MdmX inh – inhibitors of human Mdm2/MdmX interaction. SaOS-2 split-luciferase Mdm2/MdmX complementation, luminescence. inhibition, % at 8 µM. 330,000 compounds, 3% hits;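 active means inhibition of at least 50% at 8 µM in the primary screen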
Target sequence (O15151 whole entry, looked up): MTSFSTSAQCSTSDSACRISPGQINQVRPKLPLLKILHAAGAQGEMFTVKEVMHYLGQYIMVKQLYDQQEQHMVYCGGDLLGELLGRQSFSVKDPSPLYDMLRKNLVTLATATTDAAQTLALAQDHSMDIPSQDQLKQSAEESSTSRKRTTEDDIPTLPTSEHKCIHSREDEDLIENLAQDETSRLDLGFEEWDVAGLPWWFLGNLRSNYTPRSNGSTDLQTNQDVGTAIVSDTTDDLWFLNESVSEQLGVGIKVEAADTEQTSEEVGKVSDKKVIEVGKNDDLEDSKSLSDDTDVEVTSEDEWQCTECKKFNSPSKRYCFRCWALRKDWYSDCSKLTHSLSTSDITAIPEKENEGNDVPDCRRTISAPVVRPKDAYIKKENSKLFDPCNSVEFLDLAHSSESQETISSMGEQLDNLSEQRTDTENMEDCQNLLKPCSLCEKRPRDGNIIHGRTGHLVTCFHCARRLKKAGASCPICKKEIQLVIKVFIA
Target sequence (Q00987 whole entry, looked up): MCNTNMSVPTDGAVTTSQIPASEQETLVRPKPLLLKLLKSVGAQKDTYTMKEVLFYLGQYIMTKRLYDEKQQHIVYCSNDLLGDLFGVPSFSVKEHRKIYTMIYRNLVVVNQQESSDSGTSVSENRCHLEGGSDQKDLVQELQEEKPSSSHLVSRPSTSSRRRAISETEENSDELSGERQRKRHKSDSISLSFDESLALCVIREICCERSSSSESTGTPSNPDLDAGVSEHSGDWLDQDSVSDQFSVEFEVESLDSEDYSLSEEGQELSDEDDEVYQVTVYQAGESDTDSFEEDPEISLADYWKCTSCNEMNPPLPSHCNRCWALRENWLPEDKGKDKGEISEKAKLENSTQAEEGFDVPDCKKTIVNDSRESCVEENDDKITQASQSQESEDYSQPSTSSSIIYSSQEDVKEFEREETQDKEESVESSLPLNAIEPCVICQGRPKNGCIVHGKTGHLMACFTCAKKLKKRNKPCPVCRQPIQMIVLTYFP
T cruzi inh – T. cruzi replication inhibition. 300,000 compounds, 1.4% hits. T. cruzi beta-gal in NIH3T3, luminescence, 90 h. inhibition, % (test concentration not listed). AID 1885;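 active means mean inhibition across valid replicates above about 55%, limit read from the data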;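 further: signal also drops with host cell toxicity which is not excluded here; 0% = plate median of DMSO wells and 100% = zero luminescence signal; higher percent means less beta-gal luminescence so fewer parasites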
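System: NIH/3T3 fibroblasts plus reporter T. cruzi. Medium: DMEM plus 2% FBS. Probe or stimulus: 5000 reporter trypomastigotes per well. Compound: single 50 nL compound addition per well in DMSO. Incubation: co-culture of at least 90 h after 3 h attachment. Detection: GalScreen β-gal luminescence, detergent lysis, 60 min. Evaluation: parasite load inhibition, %.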
* = called active by the depositor; u = inconclusive; x = not tested or not shown. An excerpt weighted towards active compounds, which were near 5.4% of everything screened.

SMILES	aSyn 5UTR inh	SKKanGAS inh	CSC inhib	Mdm2-MdmX inh	T cruzi inh
CC1Cc2c([nH]c3ccccc23)C(=O)N1 (centres undefined)	19	5	-18	2	-13
Cc1ccc(CN(C)CCc2ccccn2)cc1	-8	-1	8	3	67*
c1ccc(-c2cn3nc4c(nc3n2)CCCC4)cc1	109*	14	11	35	-3
CCOc1ccc(OCc2ccc(C(=O)N/N=C(\C)c3ccccn3)cc2)cc1	64*	92*	-8	x	41
Cc1nc(N/N=C\c2ccc3c(c2)OCO3)sc1C	-128	53*	-18	-116	-15
COc1cccc(C(=O)Nc2cc(C)nn2-c2ccccc2)c1OC	1	-5	6	7	3
O=C(Nc1ccc(Cl)c(Cl)c1)Nc1nccs1	-64	55*	95*	19	10
O=C(Nc1ccccc1F)NC1CCCCCCC1	-115	50*	1	-8	2
O=C(COc1ccccc1)Nc1nnc(-c2ccc(Cl)cc2)o1	2	44	12	16	1
Cc1nn(C(C)C(=O)c2cccc(Cl)c2)c(C)c1[N+](=O)[O-] (centres undefined)	0	8	-6	6	-12
COc1ccc(CN2CCCC(CO)(Cc3ccc(F)cc3)C2)cc1C (centres undefined)	7	-2	28	-2	58*
CCC(C)[C@H]1COCCS(=O)(=O)N1Cc1ccccc1 (some centres undefined)	-15	2	7	-15	-12
O=C(Cc1ccccc1)Nc1nc2ccccc2[nH]1	0	1	-9	29	14
O=C(Nc1cccc(Cl)c1)c1nc[nH]c1C(=O)NCCCNC(=O)c1[nH]cnc1C(=O)Nc1cccc(Cl)c1	x	x	101*	47	x
CN1/C(=C\C(=O)COc2ccc3c(c2)OCO3)C(C)(C)c2ccccc21	2	14	112*	2	56*
O=Nc1c2cc(-c3ccccc3)[nH]nc-2c2ccccc12	37	u	x	x	-4
